Test results reported in ChEMBL document CHEMBL3120102, “Structure-based design, synthesis and biological evaluation of novel anthra[1,2-d]imidazole-6,11-dione homologues as potential antitumor agents” (2013).

Key:
Assay type in all cases: functional
NCI-H226 = test: Cytotoxicity against human NCI-H226 cells assessed as growth inhibition after 48 hrs by SRB assay
Outline: (§1)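 NCI 60-cell-line screen, five-dose stage: each cell line exposed for 48 h to five concentrations spanning five log steps; cellular protein measured by sulforhodamine B colorimetry. A time-zero cell control and plates without drug are used to derive GI50, TGI and LC50 from log-concentration dose-response curves.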

UO-31 = test: (§2) Cytotoxicity against human UO31 cells assessed as growth inhibition after 48 hrs by SRB assay
Outline: (§3)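 NCI 60-cell-line screen, two stages. Five-dose testing at […]. Cellular protein measured by sulforhodamine B colorimetry after 48 h drug exposure. A time-zero control and drug-free plates are used to derive GI50, TGI and LC50 from dose-response curves plotted as log10 concentration per cell line.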

[1] = as §2; settings: UO-31, 48 h; outline: as §3
NCI-H460 = test: Cytotoxicity against human NCI-H460 cells assessed as growth inhibition after 48 hrs by SRB assay; outline: as §1
[2] = Cytotoxicity against human Hs578T cells assessed as cell growth at 10 uM after 48 hrs by SRB assay; settings: Hs-578T, read-out: Activity
SR = test: Cytotoxicity against human SR cells assessed as growth inhibition after 48 hrs by SRB assay; outline: as §3
HL-60(TB) = test: Cytotoxicity against human HL-60(TB) cells assessed as growth inhibition after 48 hrs by SRB assay
Outline: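 NCI 60-cell panel five-concentration stage (0.01, 0.1, 1, 10, 100) in HL-60(TB). Cellular protein was measured by sulforhodamine B colorimetry after 48 h of exposure. A time-zero cell control and untreated plates allowed calculation of GI50, TGI and LC50. These were read from log10 concentration dose-response curves.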

[3] = (§4) Cytotoxicity against human Hs578T cells assessed as growth inhibition after 48 hrs by SRB assay; settings: Hs-578T
Outline: (§5)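 NCI 60-cell-line five-dose screen at […]. Drug exposure was 48 h, followed by sulforhodamine B protein staining. GI50, TGI and LC50 were calculated against a time-zero control and untreated plates, with dose–response curves plotted from log10 concentration.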

Hs-578T = test: as §4; outline: as §5
OVCAR-3 = test: Cytotoxicity against human OVCAR3 cells assessed as cell growth at 10 uM after 48 hrs by SRB assay; settings: OVCAR-3, 48 h, read-out: Activity
Outline: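 First stage of the NCI 60 human tumour cell line screen: a single dose is tested against every line. Cell growth is read as cellular protein by sulforhodamine B colorimetry after 48 h of drug exposure, with reference to a time-zero control and to untreated plates.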

SK-MEL-2 = test: Cytotoxicity against human SK-MEL-2 cells assessed as growth inhibition after 48 hrs by SRB assay; outline: as §1
SF-539 = test: Cytotoxicity against human SF539 cells assessed as growth inhibition after 48 hrs by SRB assay; outline: as §1
[4] = (§6) Cytotoxicity against human UACC257 cells assessed as growth inhibition after 48 hrs by SRB assay; settings: UACC-257, 48 h; outline: as §3
UACC-257 = test: as §6; outline: as §3
SK-MEL-28 = test: Cytotoxicity against human SK-MEL-28 cells assessed as growth inhibition after 48 hrs by SRB assay; outline: as §1
DU-145 = test: Cytotoxicity against human DU145 cells assessed as growth inhibition after 48 hrs by SRB assay; outline: as §5
SF-295 = test: Cytotoxicity against human SF295 cells assessed as growth inhibition after 48 hrs by SRB assay; outline: as §1
SK-MEL-5 = test: Cytotoxicity against human SK-MEL-5 cells assessed as growth inhibition after 48 hrs by SRB assay; outline: as §1
ACHN = test: Cytotoxicity against human ACHN cells assessed as growth inhibition after 48 hrs by SRB assay; outline: as §5
MOLT-4 = test: Cytotoxicity against human MOLT4 cells assessed as growth inhibition after 48 hrs by SRB assay; outline: as §1
RPMI-8226 = test: Cytotoxicity against human RPMI8226 cells assessed as growth inhibition after 48 hrs by SRB assay; outline: as §1
A549 = test: Cytotoxicity against human A549 cells assessed as growth inhibition after 48 hrs by SRB assay; outline: as §5
NCI-H522 = test: Cytotoxicity against human NCI-H522 cells assessed as growth inhibition after 48 hrs by SRB assay; outline: as §1
SW-620 = test: Cytotoxicity against human SW620 cells assessed as growth inhibition after 48 hrs by SRB assay; outline: as §3
OVCAR-8 = test: Cytotoxicity against human OVCAR8 cells assessed as growth inhibition after 48 hrs by SRB assay; outline: as §1
786-0 = test: Cytotoxicity against human 786-0 cells assessed as growth inhibition after 48 hrs by SRB assay; outline: as §5
TK-10 = test: Cytotoxicity against human TK10 cells assessed as growth inhibition after 48 hrs by SRB assay; outline: as §3
SNB-75 = test: Cytotoxicity against human SNB75 cells assessed as growth inhibition after 48 hrs by SRB assay; outline: as §3
[5] = read-out: LC50 (the source's name)

## CCCSc1nc2ccc3c(c2[nH]1)C(=O)c1ccccc1C3=O
NCI-H226
  growth inhibition (GI): Dose-dependent effect
NCI-H226; NCI-H226, 48 h
  GI50: 4.37 µM
  LC50: > 100 µM
  TGI: > 100 µM
UO-31
  growth inhibition (GI): Dose-dependent effect
[1]
  GI50: 2.53 µM
  LC50: > 100 µM
  TGI: 70.2 µM
NCI-H460
  growth inhibition (GI): Dose-dependent effect
NCI-H460; NCI-H460, 48 h
  GI50: 44.7 µM
  LC50: > 100 µM
  TGI: > 100 µM
[2]
  growth at 10 µM: 33.3%
SR
  GI50: 4.63 µM
  LC50 (50% lethal concentration): > 100 µM
  TGI: > 100 µM
  growth inhibition (GI): Dose-dependent effect
HL-60(TB)
  growth inhibition (GI): Dose-dependent effect
HL-60(TB); HL-60, 48 h
  GI50: 68.4 µM
  LC50: > 100 µM
  TGI: > 100 µM
[3]
  GI50: 3.45 µM
  TGI: 83 µM
[3]; [5]
  CC50: > 100 µM
Hs-578T
  growth inhibition (GI): Dose-dependent effect
OVCAR-3
  growth at 10 µM: 62.7%
SK-MEL-2
  growth inhibition (GI): Dose-dependent effect
SK-MEL-2; SK-MEL-2, 48 h
  GI50: 15.9 µM
  LC50 (50% lethal concentration): > 100 µM
  TGI: > 100 µM
SF-539
  growth inhibition (GI): Dose-dependent effect
SF-539; SF-539, 48 h
  GI50: 3.07 µM
  TGI: 32 µM
SF-539; SF-539, 48 h, read-out: LC50 (the source's name)
  CC50: > 100 µM
[4]
  GI50: > 100 µM
  LC50: > 100 µM
  TGI: > 100 µM
UACC-257
  growth inhibition (GI): Dose-dependent effect
SK-MEL-28
  growth inhibition (GI): Dose-dependent effect
SK-MEL-28; SK-MEL-28, 48 h
  GI50: > 100 µM
  LC50: > 100 µM
  TGI: > 100 µM
DU-145
  growth inhibition (GI): Dose-dependent effect
DU-145; DU-145, 48 h
  GI50: > 100 µM
  TGI: > 100 µM
DU-145; DU-145, 48 h, read-out: LC50 (the source's name)
  CC50: > 100 µM
SF-295
  growth inhibition (GI): Dose-dependent effect
SF-295; SF-295, 48 h
  GI50: 3.19 µM
  LC50: > 100 µM
  TGI: 60.2 µM
SK-MEL-5
  growth inhibition (GI): Dose-dependent effect
SK-MEL-5; SK-MEL-5, 48 h
  GI50: > 100 µM
  LC50 (concentration killing 50% of cells relative to time zero): > 100 µM
  TGI: > 100 µM
ACHN
  GI50: 2.69 µM
  TGI: 42.8 µM
  growth inhibition (GI): Dose-dependent effect
ACHN; [5]
  CC50: > 100 µM
MOLT-4
  growth inhibition (GI): Dose-dependent effect
MOLT-4; MOLT-4, 48 h
  GI50: > 100 µM
  LC50 (50% lethal concentration): > 100 µM
  TGI: > 100 µM
RPMI-8226
  growth inhibition (GI): Dose-dependent effect
RPMI-8226; RPMI-8226, 48 h
  GI50: > 100 µM
  LC50 (concentration causing 50% net cell kill): > 100 µM
  TGI: > 100 µM
A549
  growth inhibition (GI): Dose-dependent effect
A549; A549, 48 h
  GI50: 6.37 µM
  LC50 (concentration killing 50% of cells): > 100 µM
  TGI: > 100 µM
NCI-H522
  growth inhibition (GI): Dose-dependent effect
NCI-H522; NCI-H522, 48 h
  GI50: 11.6 µM
  TGI: > 100 µM
NCI-H522; NCI-H522, 48 h, read-out: LC50 (the source's name)
  CC50: > 100 µM
SW-620
  growth inhibition (GI): Dose-dependent effect
SW-620; SW-620, 48 h
  GI50: > 100 µM
  LC50: > 100 µM
  TGI: > 100 µM
OVCAR-8
  growth inhibition (GI): Dose-dependent effect
OVCAR-8; OVCAR-8, 48 h
  GI50: 3.48 µM
  LC50: > 100 µM
  TGI: > 100 µM
786-0
  growth inhibition (GI): Dose-dependent effect
786-0; 786-0, 48 h
  GI50: 2.13 µM
  LC50 (concentration causing 50% net cell kill): 9.04 µM
  TGI: 4.39 µM
TK-10
  growth inhibition (GI): Dose-dependent effect
TK-10; TK-10, 48 h
  GI50: 3.25 µM
  LC50: > 100 µM
  TGI: 21.6 µM
SNB-75
  growth inhibition (GI): Dose-dependent effect
SNB-75; SNB-75, 48 h
  GI50: 2.64 µM
  LC50: 98.1 µM
  TGI: 6.43 µM
